Usually IC50 stands for the concentration needed to halve the response being measured. Low values mean inhibition by little substance, high ones a need for much substance.

For 13 compounds, IC50, selectivity ratio and Ratio IC50 results are on record in ChEMBL document CHEMBL1140972, “Synthesis and structure-activity relationship of 3-phenylquinoxaline 1,4-di-N-oxide derivatives as antimalarial agents” (Eur J Med Chem, 2008).

Data set [1] concerns Plasmodium falciparum. Description: Antimalarial activity after 48 hrs against chloroquine-sensitive Plasmodium falciparum 3D7 by [3H]hypoxanthine uptake. In kind it is functional, organism-based. The gist of the method: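 Asynchronous culture (65-75% rings, 0.5% parasitemia, 2.5% final hematocrit) in RPMI 1640 with 0.5% Albumax II, 0.2% glucose, 0.03% L-glutamine and 5 µM hypoxanthine. Triplicate wells with a 3-fold series of 10.0–0.0412 µg/mL; final DMSO ≤0.01%. 37 °C, 5% CO2: 24 h, then 0.2 µCi/well [3H]hypoxanthine for a further 24 h. Frozen, harvested, scintillation-counted. IC50 from curve fit; mean of 2–3 experiments.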

The test system of data set [2] is Plasmodium falciparum. Description: Antimalarial activity after 48 hrs against chloroquine-resistant Plasmodium falciparum K1 by [3H]hypoxanthine uptake. In kind it is functional, organism-based. In a few lines: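 Asynchronous P. falciparum K1 culture (65-75% ring stage, 0.5% parasitemia; chloroquine, pyrimethamine, cycloguanil resistant) at 2.5% hematocrit in RPMI 1640 with 0.5% Albumax II, glucose, L-glutamine, 5 µM hypoxanthine. Triplicate 3-fold dilutions 10.0–0.0412 µg/mL, DMSO ≤0.01% final, 37 °C, 5% CO2. [3H]-hypoxanthine (0.2 µCi/well) added at 24 h, incorporation counted after further 24 h. IC50 by curve fit, 2–3 experiments.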

The subject of the next data set is KB. Description: Cytotoxicity against human KB cells after 48 hrs by alamar blue assay. In kind it is cell-based.
Data set [3] is described as follows: Selectivity index, ratio of IC50 for human KB cells to IC50 for chloroquine-sensitive Plasmodium falciparum 3D7. In kind it is toxicity, cell-based. The following applies: read-out: Ratio IC50. In a few lines: (§1)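 KB IC50 divided by the parasite IC50 (K1 or 3D7). KB cells seeded at 4×10^4 cells/mL in RPMI 1640 with 10% heat-inactivated FCS and grown 24 h. Triplicate dilution series then added for 72 h. AlamarBlue for 2–4 h, fluorescence ex 530/em 585 nm, IC50 by curve fit. Podophyllotoxin as positive control.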

A short description of data set [4]: Selectivity index, ratio of IC50 for human KB cells to IC50 for chloroquine-resistant Plasmodium falciparum K1. In kind it is toxicity, cell-based. Conditions: read-out: Ratio IC50. In a few lines: as §1
Data set [5] can be described thus: Resistant index, ratio of IC50 for chloroquine-resistant Plasmodium falciparum K1 to IC50 for chloroquine-sensitive Plasmodium falciparum 3D7. In kind it is functional. In a few lines:
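IC50 against K1 divided by IC50 against 3D7 (drug-sensitive NF54 clone). Both from [3H]-hypoxanthine incorporation over 48 h: asynchronous cultures at 0.5% parasitemia, 2.5% hematocrit, 3-fold dilutions 10.0–0.0412 µg/mL in triplicate. Label added at 24 h. Means of 2–3 independent experiments.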

Regarding `COc1ccc2c(c1)[n+]([O-])c(C#N)c(-c1ccc(C)cc1)[n+]2[O-]`, the 50% inhibitory concentration (IC50) with Plasmodium falciparum [1] came to 810 nM; in the data set with Plasmodium falciparum [2] it was 2290 nM; in the data set on KB, 17000 nM. In addition, the figures for the selectivity ratio in data set [3] and in data set [4] were 20.9 and 7.39, respectively. Also, the Ratio IC50 in data set [5] came to 2.83.
For the compound `Cc1cc2c(cc1C)[n+]([O-])c(-c1ccc(F)cc1)c(C#N)[n+]2[O-]`, the figures for the IC50 in the data set with Plasmodium falciparum [1], in the data set with Plasmodium falciparum [2] and with KB were 1260 nM, 930 nM and 18800 nM, respectively. The figures for the selectivity ratio in data set [3] and in data set [4] were 14.9 and 20.4, respectively. Also, in data set [5], the Ratio IC50 came to 0.73.
Consider `Cc1ccc2c(c1)[n+]([O-])c(C#N)c(-c1ccc(Cl)cc1)[n+]2[O-]`, for which the half-inhibitory concentration (IC50) in the data set on Plasmodium falciparum [1] amounted to 480 nM; in the data set on Plasmodium falciparum [2], 190 nM; with KB it was 9250 nM. Also, the selectivity ratio in data set [3] was 19.3; in data set [4], 49.5. In addition, the Ratio IC50 in data set [5] was found to be 0.39.
For `N#Cc1c(-c2ccc(F)cc2)[n+]([O-])c2ccc(C(F)(F)F)cc2[n+]1[O-]`, the half-inhibitory concentration (IC50) in the data set with Plasmodium falciparum [1] is 660 nM; in the data set on Plasmodium falciparum [2], 520 nM; in the data set with KB, 2850 nM. In addition, the selectivity ratio turned out to be 4.32 in data set [3] and 5.48 in data set [4]. The Ratio IC50 in data set [5] came out at 0.79.
Regarding `COc1ccc2c(c1)[n+]([O-])c(C#N)c(-c1ccccc1)[n+]2[O-]`, the values for the concentration for half-maximal inhibition (IC50) in the data set on Plasmodium falciparum [1], in the data set with Plasmodium falciparum [2] and with KB were 1470 nM, 720 nM and 10500 nM, respectively. Also, the selectivity ratio worked out at 7.12 in data set [3] and 14.5 in data set [4]. In data set [5], the Ratio IC50 was 0.49.
Consider `N#Cc1c(-c2ccc(Cl)cc2)[n+]([O-])c2ccc(C(F)(F)F)cc2[n+]1[O-]`, for which the half-maximal inhibitory concentration (IC50) in the data set on Plasmodium falciparum [1] came to 1560 nM; with Plasmodium falciparum [2] it was 1770 nM; with KB, 2760 nM. For the same compound, the selectivity ratio stood at 1.77 in data set [3] and 1.56 in data set [4]. The Ratio IC50 in data set [5] was found to be 1.13.
For `N#Cc1c(-c2ccc(OC(F)(F)F)cc2)[n+]([O-])c2ccc(Cl)cc2[n+]1[O-]`, the results for the IC50 in the data set with Plasmodium falciparum [1], in the data set with Plasmodium falciparum [2] and in the data set on KB were 710 nM, 930 nM and 2350 nM, respectively. Further, the selectivity ratio amounted to 3.31 in data set [3] and 2.53 in data set [4]. Also, the Ratio IC50 in data set [5] is 1.31.
Take `Cc1ccc(-c2c(C#N)[n+]([O-])c3cc(C(F)(F)F)ccc3[n+]2[O-])cc1`: the IC50 was 720 nM in the data set with Plasmodium falciparum [1], 870 nM in the data set on Plasmodium falciparum [2] and 3170 nM with KB. Besides, the selectivity ratio in data set [3] was 4.4; in data set [4], 3.64. In data set [5], the Ratio IC50 is 1.21.
As to `N#Cc1c(-c2ccccc2)[n+]([O-])c2ccc(C(F)(F)F)cc2[n+]1[O-]`, the 50% inhibitory concentration (IC50) in the data set with Plasmodium falciparum [1] came to 330 nM; in the data set on Plasmodium falciparum [2], 180 nM; in the data set on KB it was 2820 nM. For the same compound, the selectivity ratio stood at 8.55 in data set [3] and 15.7 in data set [4]. For the same compound, the Ratio IC50 in data set [5] is 0.55.
`COc1ccc2c(c1)[n+]([O-])c(C#N)c(-c1ccc(F)cc1)[n+]2[O-]`: the IC50 in the data set with Plasmodium falciparum [1] is 870 nM; in the data set on Plasmodium falciparum [2], 360 nM; with KB, 18500 nM. In addition, the selectivity ratio in data set [3] was 21.3; in data set [4], 50.9. Further, the Ratio IC50 in data set [5] is 0.42.
`Cc1ccc2c(c1)[n+]([O-])c(C#N)c(-c1ccccc1)[n+]2[O-]`: the half-maximal inhibitory concentration (IC50) came out at 1550 nM with Plasmodium falciparum [1], 740 nM in the data set with Plasmodium falciparum [2] and 11600 nM with KB. Moreover, the values for the selectivity ratio in data set [3] and in data set [4] were 7.52 and 15.8, respectively. The Ratio IC50 in data set [5] turned out to be 0.48.
For the compound `Cc1ccc(-c2c(C#N)[n+]([O-])c3cc(C)ccc3[n+]2[O-])cc1`, the half-maximal inhibitory concentration (IC50) in the data set on Plasmodium falciparum [1] is 1300 nM; with Plasmodium falciparum [2] it was 950 nM; in the data set on KB, 25000 nM. In addition, the selectivity ratio in data set [3] turned out to be 19.2; in data set [4], 26.2. Besides, the Ratio IC50 in data set [5] amounted to 0.73.
Take `COc1ccc2c(c1)[n+]([O-])c(C#N)c(-c1ccc(OC(F)(F)F)cc1)[n+]2[O-]`: the IC50 was determined as 930 nM with Plasmodium falciparum [1], 1250 nM in the data set with Plasmodium falciparum [2] and 8250 nM with KB. The selectivity ratio was determined as 8.87 in data set [3] and 6.58 in data set [4]. Moreover, in data set [5], the Ratio IC50 turned out to be 1.35.
